Results: ChEMBL document CHEMBL4118140, “Synthesis and in vitro evaluation of homoisoflavonoids as potent inhibitors of nitric oxide production in RAW-264.7 cells” (Bioorg Med Chem Lett, 2018)
Blank lines part the entries; values can stand above or below the molecule they belong to. The source made the active and inactive calls. The rule behind the calls is not given here.

Tests used:
[1] = Cytotoxicity against mouse RAW264.7 cells assessed as cell viability at 100 uM after 24 hrs by CellTiter96 AQueous one solution cell proliferation assay (reference value: 100 +/- 2.4%); type: cell-based; settings: read-out: Activity
RAW264.7 [2] = test: Antiinflammatory activity in mouse RAW264.7 cells assessed as reduction in LPS-induced NO production after 18 hrs by Griess assay; type: functional, cell-based; settings: RAW264.7, 18 h
Method in brief: (§1)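 RAW 264.7 macrophages were stimulated with LPS together with test compound at 0.1, 1, 10, 25, 50 and 100 (six levels), with L-NMMA as the reference inhibitor. NO production was measured and expressed as % of the LPS-only control, with inhibition = 100 − that value. Results are mean ± SEM, n = 3, and IC50 came from the concentration series.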

[3] = Cytotoxicity against mouse RAW264.7 cells assessed as cell viability at 50 uM after 24 hrs by CellTiter96 AQueous one solution cell proliferation assay (reference value: 100 +/- 2.4%); type: cell-based; settings: read-out: Activity
[4] = Cytotoxicity against mouse RAW264.7 cells assessed as cell viability at 1 uM after 24 hrs by CellTiter96 AQueous one solution cell proliferation assay (reference value: 100 +/- 2.4%); type: cell-based; settings: read-out: Activity
RAW264.7 [5] = test: Antiinflammatory activity in mouse RAW264.7 cells assessed as reduction in LPS-induced NO production at 10 uM after 18 hrs by Griess assay relative to control; type: functional; settings: RAW264.7, 18 h; method in brief: as §1
[6] = Cytotoxicity against mouse RAW264.7 cells assessed as cell viability at 10 uM after 24 hrs by CellTiter96 AQueous one solution cell proliferation assay (reference value: 100 +/- 2.4%); type: cell-based; settings: read-out: Activity
RAW264.7 [7] = test: Antiinflammatory activity in mouse RAW264.7 cells assessed as reduction in LPS-induced NO production at 1 uM after 18 hrs by Griess assay relative to control; type: functional; settings: RAW264.7, 18 h; method in brief: as §1
RAW264.7 [8] = test: Effect on beta-actin expression in LPS-stimulated mouse RAW264.7 cells at 10 uM after 18 hrs by Western blot method; type: cell-based; settings: raw264.7, 18 h
RAW264.7 [9] = test: Inhibition of iNOS expression in LPS-stimulated mouse RAW264.7 cells at 10 uM after 18 hrs by Western blot method; type: functional, cell-based

SMILES: COc1ccc2c(c1)OCC(Cc1ccccc1O)C2=O (centres undefined)
viability at 24 h, 100 µM [1]: 31.5%
IC50 (RAW264.7 [2]): 14.2 µM
viability at 24 h, 50 µM [3]: 49.4%
viability at 24 h, 1 µM [4]: 152%
inhibition at 10 µM (RAW264.7 [5]): 19.7%
viability at 24 h, 10 µM [6]: 118%
inhibition at 1 µM (RAW264.7 [7]): 9.2%

SMILES: COc1cc(OC)c2c(c1)OC/C(=C\c1ccccc1O)C2=O
viability at 24 h, 100 µM [1]: 11.7%
IC50 (RAW264.7 [2]): 1.26 µM
viability at 24 h, 50 µM [3]: 13.3%
Activity (RAW264.7 [8]): Non-Toxic
viability at 24 h, 1 µM [4]: 108%
inhibition at 10 µM (RAW264.7 [5]): 97.2%
viability at 24 h, 10 µM [6]: 114%
inhibition at 1 µM (RAW264.7 [7]): 38.5%
iNOS expression inhibition (active/inactive) (RAW264.7 [9]): Active

SMILES: COc1cc(O)c2c(c1)OC/C(=C\c1ccccc1O)C2=O
viability at 24 h, 100 µM [1]: 11%
IC50 (RAW264.7 [2]): 2.09 µM
viability at 24 h, 50 µM [3]: 10.7%
Activity (RAW264.7 [8]): Non-Toxic
viability at 24 h, 1 µM [4]: 94%
inhibition at 10 µM (RAW264.7 [5]): 92.5%
viability at 24 h, 10 µM [6]: 97%
inhibition at 1 µM (RAW264.7 [7]): 21.1%
iNOS expression inhibition (active/inactive) (RAW264.7 [9]): Active

SMILES: CNC(=N)NCCC[C@H](N)C(=O)O [TILARGININE]
IC50 (RAW264.7 [2]): 16.1 µM
inhibition at 10 µM (RAW264.7 [5]): 14.2%
inhibition at 1 µM (RAW264.7 [7]): -12.5%

SMILES: COc1ccc2c(c1)OC/C(=C\c1ccccc1O)C2=O
viability at 24 h, 100 µM [1]: 11.1%
IC50 (RAW264.7 [2]): 1.75 µM
viability at 24 h, 50 µM [3]: 11%
Activity (RAW264.7 [8]): Non-Toxic
viability at 24 h, 1 µM [4]: 102%
inhibition at 10 µM (RAW264.7 [5]): 91.4%
viability at 24 h, 10 µM [6]: 97.7%
inhibition at 1 µM (RAW264.7 [7]): 28.4%
iNOS expression inhibition (active/inactive) (RAW264.7 [9]): Active

SMILES: COc1cc2c(c(OC)c1OC)C(=O)/C(=C/c1ccccc1O)CO2
viability at 24 h, 100 µM [1]: 10.9%
IC50 (RAW264.7 [2]): 2.91 µM
viability at 24 h, 50 µM [3]: 11.8%
Activity (RAW264.7 [8]): Non-Toxic
viability at 24 h, 1 µM [4]: 94.6%
inhibition at 10 µM (RAW264.7 [5]): 83%
viability at 24 h, 10 µM [6]: 93.4%
inhibition at 1 µM (RAW264.7 [7]): 16.2%
iNOS expression inhibition (active/inactive) (RAW264.7 [9]): Active

Continued, in another order:

IC50 (RAW264.7 [2]): 12.2 µM
SMILES: COc1cc2c(c(O)c1OC)C(=O)C(Cc1ccccc1O)CO2 (racemic)
viability at 24 h, 100 µM [1]: 15.5%
viability at 24 h, 50 µM [3]: 41.1%
viability at 24 h, 1 µM [4]: 97.6%
inhibition at 10 µM (RAW264.7 [5]): 34.1%
viability at 24 h, 10 µM [6]: 96.7%
inhibition at 1 µM (RAW264.7 [7]): -11.8%

IC50 (RAW264.7 [2]): 12.4 µM
SMILES: COc1cc(O)c2c(c1)OCC(Cc1ccccc1O)C2=O (centres undefined)
viability at 24 h, 100 µM [1]: 12.5%
viability at 24 h, 50 µM [3]: 34.2%
viability at 24 h, 1 µM [4]: 97.7%
inhibition at 10 µM (RAW264.7 [5]): 38%
viability at 24 h, 10 µM [6]: 81.1%
inhibition at 1 µM (RAW264.7 [7]): 2.8%

IC50 (RAW264.7 [2]): 13.4 µM
SMILES: COc1cc2c(c(OC)c1OC)C(=O)C(Cc1ccccc1O)CO2 (racemic)
viability at 24 h, 100 µM [1]: 44%
viability at 24 h, 50 µM [3]: 58.7%
viability at 24 h, 1 µM [4]: 89.6%
inhibition at 10 µM (RAW264.7 [5]): 15.9%
viability at 24 h, 10 µM [6]: 87.2%
inhibition at 1 µM (RAW264.7 [7]): -24.6%

IC50 (RAW264.7 [2]): 14.2 µM
SMILES: COc1cc(OC)c2c(c1)OCC(Cc1ccccc1O)C2=O (racemic)
viability at 24 h, 100 µM [1]: 41.3%
viability at 24 h, 50 µM [3]: 55.2%
viability at 24 h, 1 µM [4]: 98.6%
inhibition at 10 µM (RAW264.7 [5]): 20.5%
viability at 24 h, 10 µM [6]: 165%
inhibition at 1 µM (RAW264.7 [7]): -2.8%
